Legend:
Assay type in all cases: functional
Triticum aestivum [1] = assay: Herbicidal activity against Triticum aestivum (wheat) assessed as inhibition of root growth at 200 ug/ml relative to control; conditions: read-out: GI
Summary of the method: (§1)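 Seedlings were grown in an illumination incubator from ten Zea mays seeds or five Triticum aestivum seeds per plate, on filter paper wetted with 2 mL of test solution at 200 mg/L. Distilled water served as blank and metazachlor as positive control. Inhibitory ratio (0–100%) was scored against distilled water.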

Zea mays [2] = assay: Herbicidal activity against Zea mays (maize) assessed as inhibition of root growth at 200 ug/ml relative to control; conditions: read-out: GI; summary of the method: as §1
Triticum aestivum [3] = assay: Herbicidal activity against Triticum aestivum (wheat) assessed as inhibition of height growth at 200 ug/ml relative to control; conditions: read-out: GI; summary of the method: as §1
Zea mays [4] = assay: Herbicidal activity against Zea mays (maize) assessed as inhibition of height growth at 200 ug/ml relative to control; conditions: read-out: GI; summary of the method: as §1
Arabidopsis thaliana = assay: Herbicidal activity against Arabidopsis thaliana assessed as inhibition of seed germination at 200 ug/ml relative to control
Summary of the method: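 Five sterilized Arabidopsis thaliana […] per well in 24-well sterile plates, each with 100 μL of test solution at 200 mg/L, grown in an illumination incubator. Distilled water served as blank and metazachlor as positive control. Inhibitory ratio (0–100%) was scored against distilled water.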

Setaria viridis [5] = assay: Herbicidal activity against Setaria viridis (green foxtail) at 1000 g/ha treated as post-emergence under greenhouse condition
Stellaria media [6] = assay: Herbicidal activity against Stellaria media at 1000 g/ha treated as pre-emergence under greenhouse condition
Stellaria media [7] = assay: Herbicidal activity against Stellaria media at 1000 g/ha treated as post-emergence under greenhouse condition
Echinochloa crus-galli [8] = assay: Herbicidal activity against Echinochloa crus-galli (barnyard grass) at 1000 g/ha treated as pre-emergence under greenhouse condition
Echinochloa crus-galli [9] = assay: Herbicidal activity against Echinochloa crus-galli (barnyard grass) at 1000 g/ha treated as post-emergence under greenhouse condition
Setaria viridis [10] = assay: Herbicidal activity against Setaria viridis (green foxtail) at 1000 g/ha treated as pre-emergence under greenhouse condition

Row | SMILES | inhibition of growth at 200 µg/mL (Triticum aestivum [1]) [%] | inhibition of growth at 200 µg/mL (Zea mays [2]) [%] | inhibition of growth at 200 µg/mL (Triticum aestivum [3]) [%] | inhibition of growth at 200 µg/mL (Zea mays [4]) [%] | inhibition at 200 µg/mL (Arabidopsis thaliana) [%] | inhibition at 1000 g/ha (Setaria viridis [5]) [%] | inhibition at 1000 g/ha (Stellaria media [6]) [%] | inhibition at 1000 g/ha (Stellaria media [7]) [%] | inhibition at 1000 g/ha (Echinochloa crus-galli [8]) [%] | inhibition at 1000 g/ha (Echinochloa crus-galli [9]) [%] | inhibition at 1000 g/ha (Setaria viridis [10]) [%]
1 | O=C(Oc1ccc(CC2NC(=S)NC2=O)cc1)c1ccc(Cl)c([N+](=O)[O-])c1 (configuration not stated) | 2.6 | 44.2 | -3.7 | 54.4 | 50 |  |  |  |  |  | 
2 | O=C(Oc1ccc(CC2NC(=S)NC2=O)cc1)c1ccc([N+](=O)[O-])cc1 (configuration not stated) | -25.8 | 100 | -24.6 | 100 | 40 | 0 | 60 | 0 | 50 | 0 | 50
3 | COc1ccccc1C(=O)Oc1ccc(CC2NC(=S)NC2=O)cc1 (configuration not stated) | 79.1 | -29 | 81.3 | -26.2 | 50 |  |  |  |  |  | 
4 | O=C(Cc1ccc(F)cc1)Oc1ccc(CC2NC(=S)NC2=O)cc1 (configuration not stated) | 86.6 | 77.3 | 50.2 | 70.1 | 20 |  |  |  |  |  | 
5 | COc1ccc(C(=O)Oc2ccc(CC3NC(=S)NC3=O)cc2)c(OC)c1 (configuration not stated) | 10.7 | -11.6 | -2.9 | 19.6 | 20 |  |  |  |  |  | 
6 | O=C(Oc1ccc(CC2NC(=S)NC2=O)cc1)c1cccc([N+](=O)[O-])c1 (configuration not stated) | 16.3 | -16.3 | 20.6 | 3.9 | 20 |  |  |  |  |  | 
7 | O=C(Oc1ccc(CC2NC(=S)NC2=O)cc1)c1ccccc1[N+](=O)[O-] (configuration not stated) | 10.6 | 7.6 | 3.7 | 63.6 | 40 |  |  |  |  |  | 
8 | O=C(Oc1ccc(CC2NC(=S)NC2=O)cc1)c1ccccc1Cl (configuration not stated) | 53.4 | 5.9 | 24.7 | 53.4 | 30 |  |  |  |  |  | 
9 | O=C(COc1ccc(Cl)cc1)Oc1ccc(CC2NC(=S)NC2=O)cc1 (configuration not stated) | 99.6 | 59.4 | 95.2 | 16.4 | 40 |  |  |  |  |  | 
10 | O=C(Oc1ccc(CC2NC(=S)NC2=O)cc1)c1cc([N+](=O)[O-])cc([N+](=O)[O-])c1 (configuration not stated) | 18.8 | 71 | 86.2 | 27.8 | 5 |  |  |  |  |  | 
11 | O=C(Oc1ccc(CC2NC(=S)NC2=O)cc1)c1ccc(F)cc1 (configuration not stated) | -8.5 | 66.3 | -22.9 | 32.8 | 20 |  |  |  |  |  | 
12 | O=C(Cc1cccc2ccccc12)Oc1ccc(CC2NC(=S)NC2=O)cc1 (configuration not stated) | 56.7 | 88 | 100 | 77.4 | 10 | 0 | 60 | 0 | 50 | 0 | 50
13 | O=C(Oc1ccc(CC2NC(=S)NC2=O)cc1)c1cccs1 (configuration not stated) | 15.5 | -24.7 | -1.2 | 11.6 | 20 |  |  |  |  |  | 
14 | COc1cccc(C(=O)Oc2ccc(CC3NC(=S)NC3=O)cc2)c1OC (configuration not stated) | 20.9 | 11.2 | -10.9 | 6.7 | 20 |  |  |  |  |  | 
15 | O=C(Oc1ccc(CC2NC(=S)NC2=O)cc1)c1ccc(Cl)cc1 (configuration not stated) | -13.6 | 8.6 | -12.9 | 23.5 | 40 |  |  |  |  |  | 
16 | O=C(Oc1ccc(CC2NC(=S)NC2=O)cc1)c1cccc(Cl)c1 (configuration not stated) | 47.5 | 22.1 | 8.8 | 41.7 | 70 |  |  |  |  |  | 
17 | O=C(Oc1ccc(CC2NC(=S)NC2=O)cc1)c1ccccc1F (configuration not stated) | 57.9 | -30.2 | 48.4 | -19.4 | 30 |  |  |  |  |  | 
18 | Cc1ccc(C(=O)Oc2ccc(CC3NC(=S)NC3=O)cc2)cc1 (configuration not stated) | 16.8 | 38.7 | 1.27 | 27.9 | 60 |  |  |  |  |  | 

Row | SMILES | inhibition of growth at 200 µg/mL (Triticum aestivum [1]) [%] | inhibition of growth at 200 µg/mL (Zea mays [2]) [%] | inhibition of growth at 200 µg/mL (Triticum aestivum [3]) [%] | inhibition of growth at 200 µg/mL (Zea mays [4]) [%] | inhibition at 200 µg/mL (Arabidopsis thaliana) [%] | inhibition at 1000 g/ha (Setaria viridis [5]) [%] | inhibition at 1000 g/ha (Stellaria media [6]) [%] | inhibition at 1000 g/ha (Stellaria media [7]) [%] | inhibition at 1000 g/ha (Echinochloa crus-galli [8]) [%] | inhibition at 1000 g/ha (Echinochloa crus-galli [9]) [%] | inhibition at 1000 g/ha (Setaria viridis [10]) [%]
19 | COc1cc(C(=O)Oc2ccc(CC3NC(=S)NC3=O)cc2)cc(OC)c1OC (configuration not stated) | 59.7 | 19.9 | 42.3 | 22.1 | 10 |  |  |  |  |  | 
20 | Cc1cccc(C(=O)Oc2ccc(CC3NC(=S)NC3=O)cc2)c1 (configuration not stated) | 12.7 | 61.3 | -14.8 | 62.8 | 50 |  |  |  |  |  | 
21 | O=C(Cc1ccccc1)Oc1ccc(CC2NC(=S)NC2=O)cc1 (configuration not stated) | 42.1 | 58.1 | 34.9 | 53.9 | 20 |  |  |  |  |  | 
22 | COc1ccc(C(=O)Oc2ccc(CC3NC(=S)NC3=O)cc2)cc1 (configuration not stated) | 32.2 | 17.8 | 25.1 | 33.5 | 30 |  |  |  |  |  | 
23 | O=C(Oc1ccc(CC2NC(=S)NC2=O)cc1)c1ccc(-c2ccccc2)cc1 (configuration not stated) | 3.2 | 48.7 | 20.9 | 42.4 | 5 |  |  |  |  |  | 
24 | O=C(Oc1ccc(CC2NC(=S)NC2=O)cc1)c1ccc(Cl)c(Cl)c1 (configuration not stated) | 7 | 24.1 | -15.8 | 36.7 | 40 |  |  |  |  |  | 
25 | Cc1ccccc1C(=O)Oc1ccc(CC2NC(=S)NC2=O)cc1 (configuration not stated) | 20.7 | 33.5 | 5.8 | 53.2 | 60 |  |  |  |  |  | 
26 | O=C(Oc1ccc(CC2NC(=S)NC2=O)cc1)c1ccccc1 (configuration not stated) | 16.2 | 44.5 | -11.1 | 26.6 | 10 |  |  |  |  |  | 
27 | O=C(/C=C/c1ccccc1)Oc1ccc(CC2NC(=S)NC2=O)cc1 (configuration not stated) | 2.5 | 77.9 | 33.8 | 52.7 | 10 |  |  |  |  |  | 
28 | O=C(Cc1cc(C(F)(F)F)cc(C(F)(F)F)c1)Oc1ccc(CC2NC(=S)NC2=O)cc1 (configuration not stated) | 32.7 | 71.5 | 65.5 | 45.5 | 5 |  |  |  |  |  | 
29 | COc1ccc(C(=O)Oc2ccc(CC3NC(=S)NC3=O)cc2)cc1OC (configuration not stated) | 43.1 | 64.2 | 26.1 | 57.9 | 50 |  |  |  |  |  | 
30 | CC(C)(C)c1ccc(C(=O)Oc2ccc(CC3NC(=S)NC3=O)cc2)cc1 (configuration not stated) | 25.9 | 22.5 | 55.5 | 30.9 | 10 |  |  |  |  |  | 
31 | O=C(Oc1ccc(CC2NC(=S)NC2=O)cc1)c1ccc(Br)cc1 (configuration not stated) | -48 | 22 | 5.2 | 14.7 | 60 |  |  |  |  |  | 
32 | Cc1cccc(C)c1N(Cn1cccn1)C(=O)CCl [METAZACHLOR] | 77.7 | 83 | 78.6 | 79 | 70 |  |  |  |  |  | 
33 | O=C(Oc1ccc(CC2NC(=S)NC2=O)cc1)c1ccco1 (configuration not stated) | 30.3 | 60.7 | 27.5 | 72.8 | 40 |  |  |  |  |  | 
34 | CC(=O)Oc1ccc(CC2NC(=S)NC2=O)cc1 (configuration not stated) | 20.9 | -6.7 | -3.6 | -14.5 | 10 |  |  |  |  |  | 
35 | O=C(COc1ccc(Cl)cc1Cl)Oc1ccc(CC2NC(=S)NC2=O)cc1 (configuration not stated) | 99.6 | 74.9 | 97.8 | 65.5 | 50 |  |  |  |  |  | 

Source: ChEMBL document CHEMBL3046718, “Synthesis and herbicidal activity of 5-(4-hydroxybenzyl)-2-thioxoimidazolidin-4-one esters” (2011)
